Screening data (PubChem BioAssay)
H9c2 TAG inh = inhibitors of triacylglycerol accumulation, primary screen, cell-based, uHTS, fluorescence, H9c2. H9c2 cells, Nile Red lipid (TAG) fluorescence; cells loaded with 200 µM oleic acid. inhibition, % at 12.5 µM. 230,000 tested, 0.66% active;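 active = pattern-corrected inhibition of lipid staining of at least 50% with the nuclear-stain viability signal not falling by more than 50%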
697 NFkB inh = inhibitors of PMA/ionomycin-induced NF-kB reporter, 697 cells, primary screen, B-cell NF-kB inhibitor project, cell-based, luminescence, uHTS; AID 435022, 2010; inhibition, % at 4 µM; 697 B-cell NF-kB luciferase reporter, 16 h; 330,000 tested, 0.33% active; in the data active = inhibition above about 35%
Gli-Sufu antag = Gli-Sufu pathway antagonists, primary screen, luciferase luminescence, Sufu-KO-LIGHT cells, uHTS | Sufu-KO-LIGHT fibroblasts, Gli luciferase reporter luminescence | inhibition, % at 5 µM | 340,000 tested, 0.74% active;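 active = inhibition above about 55%, limit read from the data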
Hep lipid drop = inhibitors of hepatocyte lipid droplet formation, primary screen, imaging, high-throughput imaging, BODIPY stain | AML12 mouse hepatocytes, oleate lipid droplets | 240,000 tested, 0.4% active | inhibition, % at 6.5 µM;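 active = lipid droplet intensity inhibited by at least 50%, with more than 500 cells counted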
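Assay system: AML12 mouse liver cells | Compound: 6.5 µM single-point dosing | Schedule: Overnight exposure | Technique: Fluorescence imaging, 20x objective, two fields per well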
Jurkat NFkB inh = inhibitors of induced NF-kB luciferase reporter, primary screen, TCR NF-kB activation inhibitor project, cell-based, luminescence, uHTS | Jurkat, PMA/ionomycin-induced NF-kB luciferase reporter | inhibition, % at 4 µM | 330,000 tested, 0.53% active | AID 435003, 2010; in the data active = inhibition above about 50%
iPSC survival up = enhancers of single-cell hiPSC survival, primary screen, ATPlite luminescence | 100% = ROCK inhibitor wells, 0% = DMSO | 360,000 tested, 0.044% active | survival enhancement, % at 20 µM; in the data active = survival enhancement above about 18%;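 note: cells exposed to compounds for 16 hours before the ATP read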
Gli antag conf = Gli-SUFU pathway antagonists, confirmation, single concentration, luciferase luminescence, Sufu-KO-LIGHT cells; shares compounds with Gli-Sufu antag; Gli luciferase reporter; inhibition, % at 5 µM; 2,500 tested, 40% active; AID 602428, 2012;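 active = mean inhibition at 5 µM reaching about 45%, limit read from the data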
Gli cytotox = cytotoxicity in Sufu-KO-LIGHT cells, confirmation, cytotoxicity control for Gli-SUFU antagonist project, cell-based, ATP luminescence, single concentration; shares compounds with Gli-Sufu antag; cytotoxicity, % at 5 µM; 2,500 tested, 32% active;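 active = mean cytotoxicity at 5 µM above about 25%, limit read from the data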;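 note: cells exposed to compound overnight for roughly 16 to 18 hours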
Wnt3a counter = Wnt3a reporter signal inhibition, confirmation, counter-screen for Gli-SUFU antagonist project, Wnt-LIGHT cells, luminescence, single concentration; shares compounds with Gli-Sufu antag; Wnt3a-driven luciferase reporter; inhibition, % at 6.25 µM; 2,500 tested, 20% active; AID 651995, 2013;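 active = mean inhibition above about 25%, limit read from the data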
Numbers stand for hits. The list is not random: actives were taken first. Their share in the collection is about 1.8%.

What do the screens show for `CCOc1ccc(NC(=O)CCc2nnc3ccc(N4CCN(C)CC4)nn23)cc1`?
697 NFkB inh: inactive; Gli-Sufu antag: inactive; Hep lipid drop: inactive; Jurkat NFkB inh: inactive; iPSC survival up: inactive

How did Cc1ccc(NC(=O)Nn2cnnc2)cc1Cl do in these assays?
H9c2 TAG inh: inactive; 697 NFkB inh: inactive; Gli-Sufu antag: inactive; Hep lipid drop: inactive; Jurkat NFkB inh: inactive; iPSC survival up: inactive

How did NC(=O)CC(NC(=O)c1ccccc1)c1ccc(N2CCCCCC2)c([N+](=O)[O-])c1 (stereo not drawn) do in these assays?
H9c2 TAG inh: inactive; 697 NFkB inh: inactive; Gli-Sufu antag: 55.7; Hep lipid drop: inactive; Jurkat NFkB inh: inactive; iPSC survival up: inactive; Gli antag conf: inactive; Gli cytotox: inactive; Wnt3a counter: inactive

How did O=C1CCCCC/C1=N/Nc1ccc(OCc2ccccc2)cc1 do in these assays?
H9c2 TAG inh: inactive; 697 NFkB inh: inactive; Gli-Sufu antag: inactive; Hep lipid drop: inactive; Jurkat NFkB inh: inactive; iPSC survival up: inactive

How did Cc1c(C(=O)N2CCCCCC2)c(S(=O)(=O)Nc2ccccc2F)c(C)n1C do in these assays?
697 NFkB inh: inactive; Gli-Sufu antag: inactive; Hep lipid drop: inactive; Jurkat NFkB inh: inactive; iPSC survival up: inactive; Gli antag conf: inactive; Gli cytotox: inactive; Wnt3a counter: inactive

How did CC(C)Cc1nnc(NC(=O)CC(=O)Nc2ccccc2C(=O)O)s1 do in these assays?
H9c2 TAG inh: inactive; 697 NFkB inh: inactive; Gli-Sufu antag: inactive; Hep lipid drop: inactive; Jurkat NFkB inh: inactive; iPSC survival up: inactive

Results for CN(C)c1ccc(N/C(N)=N/c2nc(C(F)(F)F)cc(C(F)(F)F)n2)cc1 ?
H9c2 TAG inh: inactive; 697 NFkB inh: inactive; Gli-Sufu antag: inactive; Hep lipid drop: inactive; Jurkat NFkB inh: inactive; iPSC survival up: inactive; Gli antag conf: inactive; Gli cytotox: inactive; Wnt3a counter: inactive

Results for COC(=O)Oc1ccc(/C=C/C(=O)OC(C)C)cc1OC(=O)OC ?
697 NFkB inh: inactive; Gli-Sufu antag: inactive; Hep lipid drop: inactive; Jurkat NFkB inh: inactive; iPSC survival up: inactive; Gli antag conf: inactive; Gli cytotox: inactive; Wnt3a counter: inactive

How did CCOC(=O)C1(CCOc2ccccc2)CCN(C(=O)c2ccc(-n3cccn3)cc2)CC1 do in these assays?
H9c2 TAG inh: inactive; 697 NFkB inh: inactive; Gli-Sufu antag: inactive; Hep lipid drop: inactive; Jurkat NFkB inh: inactive; iPSC survival up: inactive

Results for CCCC(=O)NC(c1ccccc1)c1ccc2cccnc2c1O (stereo not drawn) ?
H9c2 TAG inh: inactive; 697 NFkB inh: inactive; Gli-Sufu antag: inactive; Hep lipid drop: inactive; Jurkat NFkB inh: inactive; iPSC survival up: inactive

What do the screens show for `C=CCOC(=O)C(=O)/C=C/c1ccc2c(c1)Cc1ccccc1-2`?
H9c2 TAG inh: inactive; 697 NFkB inh: inactive; Gli-Sufu antag: inactive; Hep lipid drop: inactive; Jurkat NFkB inh: inactive; iPSC survival up: inactive

What do the screens show for `CCSc1cnn(-c2ccccc2)c(=O)c1SCC`?
697 NFkB inh: inactive; Gli-Sufu antag: inactive; Hep lipid drop: inactive; Jurkat NFkB inh: inactive; iPSC survival up: inactive

How did CCCc1nc(SCC(=O)Nc2nnc(CC)s2)c2c(=O)n(C)c(=O)n(C)c2n1 do in these assays?
H9c2 TAG inh: inactive; 697 NFkB inh: inactive; Gli-Sufu antag: 66; Hep lipid drop: inactive; Jurkat NFkB inh: inactive; iPSC survival up: inactive; Gli antag conf: 50; Gli cytotox: inactive; Wnt3a counter: inactive

What do the screens show for `N/C(=N\OC(=O)c1ccccc1Cl)c1ccncc1`?
H9c2 TAG inh: inactive; 697 NFkB inh: inactive; Gli-Sufu antag: inactive; Hep lipid drop: inactive; Jurkat NFkB inh: inactive; iPSC survival up: inactive

What do the screens show for `CCC(CC)C(=O)OCC(=O)C1(O)CCC2C3CCC4=CC(=O)CCC4(C)C3C(O)CC21C` (stereo not drawn)?
H9c2 TAG inh: inactive; Gli-Sufu antag: inactive; iPSC survival up: inactive

What do the screens show for `COc1ccc(-c2cc(C(F)(F)F)n3nc(N)nc3n2)cc1`?
697 NFkB inh: inactive; Gli-Sufu antag: inactive; Hep lipid drop: inactive; Jurkat NFkB inh: inactive; iPSC survival up: inactive

How did CCCCNCCCOc1cccc(Cl)c1Cl do in these assays?
697 NFkB inh: inactive; Gli-Sufu antag: 62; Hep lipid drop: inactive; Jurkat NFkB inh: inactive; iPSC survival up: inactive; Gli antag conf: inactive; Gli cytotox: inactive; Wnt3a counter: inactive

Results for CC(=O)N1CCOc2ccc(S(=O)(=O)N3CCC(C(=O)NCc4ccccc4)CC3)cc21 ?
697 NFkB inh: inactive; Gli-Sufu antag: inactive; Hep lipid drop: inactive; Jurkat NFkB inh: inactive; iPSC survival up: inactive

What do the screens show for `Cc1ccc(-c2c[n+]3c(n2-c2ccccc2)CCC3)cc1`?
H9c2 TAG inh: inactive; 697 NFkB inh: inactive; Gli-Sufu antag: 80; Hep lipid drop: inactive; Jurkat NFkB inh: inactive; iPSC survival up: inactive; Gli antag conf: 83; Gli cytotox: 34; Wnt3a counter: 36

Results for COc1ccc(S(=O)(=O)N2CCCCC2)cc1NC(=O)CCCNC(=O)c1ccc(Cl)cc1 ?
H9c2 TAG inh: inactive; 697 NFkB inh: inactive; Gli-Sufu antag: inactive; Jurkat NFkB inh: inactive; iPSC survival up: inactive

Results for COc1ccc(C(=O)N/C(=C/c2ccccc2F)C(=O)NCCN2CCOCC2)cc1OC ?
697 NFkB inh: inactive; Gli-Sufu antag: 70.8; Hep lipid drop: inactive; Jurkat NFkB inh: inactive; iPSC survival up: inactive; Gli antag conf: inactive; Gli cytotox: inactive; Wnt3a counter: inactive

Results for COc1ccc(CN2CCN(C(=O)CN3C(=O)C4C5C=CC(C5)C4C3=O)CC2)c(OC)c1OC (stereo not drawn) ?
H9c2 TAG inh: inactive; 697 NFkB inh: inactive; Gli-Sufu antag: 62; Jurkat NFkB inh: inactive; iPSC survival up: inactive; Gli antag conf: inactive; Gli cytotox: inactive; Wnt3a counter: inactive
